Test results as given in ChEMBL document CHEMBL1158358, “Synthesis, antimicrobial and cytotoxic activities of some 5-arylidene-4-thioxo-thiazolidine-2-ones” (Eur J Med Chem, 2009).
In brackets after ≈: the same amount, converted by molar mass.

Legend:
Assay type in all cases: functional
Candida albicans [1] = experiment: Antimicrobial activity against Candida albicans UFPEDA 1007 at 300 ug/disk after 48 hrs by disk diffusion method; details: UFPEDA 1007, 48 h, read-out: IZ
In short: (§1)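 Preliminary screen by disk diffusion. Paper disks (6 mm) holding 300 µg of compound were placed on agar plates inoculated with a standardized microbial suspension. DMSO-only disks served as negative controls. A mean inhibition zone below 7 mm was scored as no sensitivity. Values are means, n = 3.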

Enterococcus faecalis [2] = experiment: Antimicrobial activity against multidrug-resistant Enterococcus faecalis H.C. 24962 isolate after 20 hrs by twofold serial dilution technique; details: H.C. 24962, 20 h
In short: (§2)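 Twofold serial dilution MIC in agar plates against Gram-positive strains and multidrug-resistant clinical isolates. Inoculum applied was 10⁵ CFU/plate. Plates with culture medium plus DMSO served as negative control. MIC was read after incubation at 35 °C for 20 h.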

[3] = tested on: Mycolicibacterium smegmatis; experiment: Antimicrobial activity against Mycobacterium smegmatis UFPEDA 71 after 20 hrs by twofold serial dilution technique; details: UFPEDA 71, 20 h
In short: (§3)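 MIC was determined by twofold serial dilution. Bacteria were tested in plates at 10⁵ CFU/plate and read after 20 h. C. albicans was tested in tubes at 10³ CFU/tube and read after 48 h. All incubations were at 35 °C. Medium plus DMSO served as the negative control.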

Pseudomonas aeruginosa = experiment: Antimicrobial activity against Pseudomonas aeruginosa UFPEDA 39 at 300 ug/disk after 24 hrs by disk diffusion method; details: UFPEDA 39, 24 h, read-out: IZ; in short: as §1
[4] = tested on: Mycolicibacterium smegmatis; experiment: Antimicrobial activity against Mycobacterium smegmatis UFPEDA 71 at 300 ug/disk after 24 hrs by disk diffusion method; details: UFPEDA 71, 24 h, read-out: IZ; in short: as §1
Staphylococcus aureus [5] = experiment: Antimicrobial activity against multidrug-resistant Staphylococcus aureus H.C. 20905 isolate after 20 hrs by twofold serial dilution technique; details: H.C. 20905, 20 h; in short: as §2
Enterococcus faecalis [6] = experiment: Antimicrobial activity against multidrug-resistant Enterococcus faecalis H.C. 21752 isolate after 20 hrs by twofold serial dilution technique; details: H.C. 21752, 20 h; in short: as §2
Staphylococcus aureus [7] = experiment: Antimicrobial activity against multidrug-resistant Staphylococcus aureus H.C. 21036 isolate after 20 hrs by twofold serial dilution technique; details: H.C. 21036, 20 h; in short: as §2
Enterococcus faecalis [8] = experiment: Antimicrobial activity against multidrug-resistant Enterococcus faecalis H.C. 24708 isolate after 20 hrs by twofold serial dilution technique; details: H.C. 24708, 20 h; in short: as §2
Serratia marcescens = experiment: Antimicrobial activity against Serratia marcescens UFPEDA 398 at 300 ug/disk after 24 hrs by disk diffusion method; details: UFPEDA 398, 24 h, read-out: IZ; in short: as §1
Bacillus subtilis [9] = experiment: Antimicrobial activity against Bacillus subtilis UFPEDA 16 after 20 hrs by twofold serial dilution technique; details: UFPEDA 16, 20 h; in short: as §3
Enterococcus faecalis [10] = experiment: Antimicrobial activity against Enterococcus faecalis UFPEDA 138 at 300 ug/disk after 24 hrs by disk diffusion method; details: UFPEDA 138, 24 h, read-out: IZ; in short: as §1
Staphylococcus aureus [11] = experiment: Antimicrobial activity against multidrug-resistant Staphylococcus aureus H.C. 21141 isolate after 20 hrs by twofold serial dilution technique; details: H.C. 21141, 20 h; in short: as §2
Staphylococcus aureus [12] = experiment: Antimicrobial activity against multidrug-resistant Staphylococcus aureus H.C. 20489 isolate after 20 hrs by twofold serial dilution technique; details: H.C. 20489, 20 h; in short: as §2
Bacillus subtilis [13] = experiment: Antimicrobial activity against Bacillus subtilis UFPEDA 16 at 300 ug/disk after 24 hrs by disk diffusion method; details: UFPEDA 16, 24 h, read-out: IZ; in short: as §1
Micrococcus luteus [14] = experiment: Antimicrobial activity against Micrococcus luteus UFPEDA 06 after 20 hrs by twofold serial dilution technique; details: UFPEDA 06, 20 h; in short: as §3
Staphylococcus aureus [15] = experiment: Antimicrobial activity against multidrug-resistant Staphylococcus aureus H.C. 20981 isolate after 20 hrs by twofold serial dilution technique; details: H.C. 20981, 20 h; in short: as §2
Enterococcus faecalis [16] = experiment: Antimicrobial activity against Enterococcus faecalis UFPEDA 138 after 20 hrs by twofold serial dilution technique; details: UFPEDA 138, 20 h; in short: as §3
Staphylococcus aureus [17] = experiment: Antimicrobial activity against Staphylococcus aureus UFPEDA 01 at 300 ug/disk after 24 hrs by disk diffusion method; details: UFPEDA 01, 24 h, read-out: IZ; in short: as §1
Staphylococcus [18] = experiment: Antimicrobial activity against coagulase-negative Staphylococcus H.A.M. 338 isolate after 20 hrs by twofold serial dilution technique; details: H.A.M. 338, 20 h; in short: as §3
Enterococcus faecalis [19] = experiment: Antimicrobial activity against multidrug-resistant Enterococcus faecalis H.C. 21944 isolate after 20 hrs by twofold serial dilution technique; details: H.C. 21944, 20 h; in short: as §2
Staphylococcus [20] = experiment: Antimicrobial activity against coagulase-negative Staphylococcus H.A.M. 278 isolate after 20 hrs by twofold serial dilution technique; details: H.A.M. 278, 20 h; in short: as §3
Escherichia coli = experiment: Antimicrobial activity against Escherichia coli UFPEDA 224 at 300 ug/disk after 24 hrs by disk diffusion method; details: UFPEDA 224, 24 h, read-out: IZ; in short: as §1
Micrococcus luteus [21] = experiment: Antimicrobial activity against Micrococcus luteus UFPEDA 06 at 300 ug/disk after 24 hrs by disk diffusion method; details: UFPEDA 06, 24 h, read-out: IZ; in short: as §1
Candida albicans [22] = experiment: Antimicrobial activity against Candida albicans UFPEDA 1007 after 48 hrs by twofold serial dilution technique; details: UFPEDA 1007, 48 h; in short: as §3
Staphylococcus aureus [23] = experiment: Antimicrobial activity against multidrug-resistant Staphylococcus aureus H.C. 20794 isolate after 20 hrs by twofold serial dilution technique; details: H.C. 20794, 20 h; in short: as §2
Staphylococcus aureus [24] = experiment: Antimicrobial activity against Staphylococcus aureus UFPEDA 01 after 20 hrs by twofold serial dilution technique; details: UFPEDA 01, 20 h; in short: as §2
NCI-H292 [25] = experiment: Cytotoxicity against human NCI-H292 cells at 2.5 ug/mL after 72 hrs by MTT assay; details: NCI-H292, 72 h, read-out: GI
In short: (§4)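 MTT antiproliferative assay. Cells were diluted to 10⁵ cells/mL in 96-well plates and preincubated for 24 h at 37 °C in humid 5% CO₂. Compounds or vincristine (reference) were then added. Formazan was dissolved and OD read at 540 nm, compared with medium-only control cells. Run in triplicate.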

HEp-2 [26] = experiment: Cytotoxicity against human Hep2 cells at 10 ug/mL after 72 hrs by MTT assay; details: HEp-2, 72 h, read-out: GI; in short: as §4
NCI-H292 [27] = experiment: Cytotoxicity against human NCI-H292 cells at 5 ug/mL after 72 hrs by MTT assay; details: NCI-H292, 72 h, read-out: GI; in short: as §4
NCI-H292 [28] = experiment: Cytotoxicity against human NCI-H292 cells at 10 ug/mL after 72 hrs by MTT assay; details: NCI-H292, 72 h, read-out: GI; in short: as §4
HEp-2 [29] = experiment: Cytotoxicity against human Hep2 cells at 2.5 ug/mL after 72 hrs by MTT assay; details: HEp-2, 72 h, read-out: GI; in short: as §4
HEp-2 [30] = experiment: Cytotoxicity against human Hep2 cells at 5 ug/mL after 72 hrs by MTT assay; details: HEp-2, 72 h, read-out: GI; in short: as §4
HEp-2 [31] = experiment: Cytotoxicity against human Hep2 cells at 1.25 ug/mL after 72 hrs by MTT assay; details: HEp-2, 72 h, read-out: GI; in short: as §4
NCI-H292 [32] = experiment: Cytotoxicity against human NCI-H292 cells at 1.25 ug/mL after 72 hrs by MTT assay; details: NCI-H292, 72 h, read-out: GI; in short: as §4

Compound | zone of inhibition at 300 µg/disc (Candida albicans [1]) [mm] | MIC (Enterococcus faecalis [2]) [µg/mL] | MIC [3] [µg/mL] | zone of inhibition at 300 µg/disc (Pseudomonas aeruginosa) [mm] | zone of inhibition at 300 µg/disc [4] [mm] | MIC (Staphylococcus aureus [5]) [µg/mL] | MIC (Enterococcus faecalis [6]) [µg/mL] | MIC (Staphylococcus aureus [7]) [µg/mL] | MIC (Enterococcus faecalis [8]) [µg/mL] | zone of inhibition at 300 µg/disc (Serratia marcescens) [mm] | MIC (Bacillus subtilis [9]) [µg/mL] | zone of inhibition at 300 µg/disc (Enterococcus faecalis [10]) [mm] | MIC (Staphylococcus aureus [11]) [µg/mL] | MIC (Staphylococcus aureus [12]) [µg/mL] | zone of inhibition at 300 µg/disc (Bacillus subtilis [13]) [mm] | MIC (Micrococcus luteus [14]) [µg/mL] | MIC (Staphylococcus aureus [15]) [µg/mL] | zone of inhibition at 300 µg/disc (Staphylococcus aureus [17]) [mm] | zone of inhibition at 300 µg/disc (Escherichia coli) [mm] | zone of inhibition at 300 µg/disc (Micrococcus luteus [21]) [mm] | other results
O=C1NC(=S)CS1 | 19 | 32 (≈ 240 µM) | 32 (≈ 240 µM) | < 7 | 18 | 32 (≈ 240 µM) | 32 (≈ 240 µM) | 32 (≈ 240 µM) | 32 (≈ 240 µM) | < 7 | 4 (≈ 30 µM) | 22 | 32 (≈ 240 µM) | 64 (≈ 480 µM) | 21 | 4 (≈ 30 µM) | 32 (≈ 240 µM) | 19 | < 7 | 26 | MIC (Enterococcus faecalis [16]): 64 µg/mL (≈ 480 µM); MIC (Staphylococcus [18]): 64 µg/mL (≈ 480 µM); MIC (Enterococcus faecalis [19]): 32 µg/mL (≈ 240 µM); MIC (Staphylococcus [20]): 64 µg/mL (≈ 480 µM); MIC (Candida albicans [22]): 8 µg/mL (≈ 60.1 µM); MIC (Staphylococcus aureus [23]): 32 µg/mL (≈ 240 µM); MIC (Staphylococcus aureus [24]): 8 µg/mL (≈ 60.1 µM)
O=C1NC(=S)/C(=C/c2ccccc2Cl)S1 | 12 | 32 (≈ 125 µM) | 16 (≈ 62.6 µM) | < 7 | 20 | 2 (≈ 7.82 µM) | 16 (≈ 62.6 µM) | 2 (≈ 7.82 µM) | 16 (≈ 62.6 µM) | < 7 | 16 (≈ 62.6 µM) | 16 | 8 (≈ 31.3 µM) | 2 (≈ 7.82 µM) | 17 | 16 (≈ 62.6 µM) | 4 (≈ 15.6 µM) | 25 | < 7 | 18 | inhibition of growth at 2.5 µg/mL (NCI-H292 [25]): 19.9%; inhibition of growth at 10 µg/mL (HEp-2 [26]): 21.1%; inhibition of growth at 5 µg/mL (NCI-H292 [27]): 34.2%; inhibition of growth at 10 µg/mL (NCI-H292 [28]): 45%; MIC (Enterococcus faecalis [16]): 16 µg/mL (≈ 62.6 µM); MIC (Staphylococcus [18]): 8 µg/mL (≈ 31.3 µM); inhibition of growth at 2.5 µg/mL (HEp-2 [29]): -11.5%; MIC (Enterococcus faecalis [19]): 32 µg/mL (≈ 125 µM); MIC (Staphylococcus [20]): 32 µg/mL (≈ 125 µM); MIC (Candida albicans [22]): 32 µg/mL (≈ 125 µM); inhibition of growth at 5 µg/mL (HEp-2 [30]): 5.97%; inhibition of growth at 1.25 µg/mL (HEp-2 [31]): -11.3%; MIC (Staphylococcus aureus [23]): 2 µg/mL (≈ 7.82 µM); MIC (Staphylococcus aureus [24]): 4 µg/mL (≈ 15.6 µM); inhibition of growth at 1.25 µg/mL (NCI-H292 [32]): 10.6%
O=C1CSC(=O)N1 [THIAZOLIDINEDIONE] | < 7 | – | – | < 7 | < 7 | – | – | – | – | < 7 | – | < 7 | – | – | < 7 | – | – | < 7 | < 7 | < 7 | –
O=C1NC(=S)/C(=C/c2ccc(Cl)cc2)S1 | 12 | 16 (≈ 62.6 µM) | 32 (≈ 125 µM) | < 7 | 20 | 2 (≈ 7.82 µM) | 16 (≈ 62.6 µM) | 2 (≈ 7.82 µM) | 16 (≈ 62.6 µM) | < 7 | 16 (≈ 62.6 µM) | 17 | 8 (≈ 31.3 µM) | 2 (≈ 7.82 µM) | 22 | 32 (≈ 125 µM) | 2 (≈ 7.82 µM) | 27 | < 7 | 25 | inhibition of growth at 2.5 µg/mL (NCI-H292 [25]): 28.6%; inhibition of growth at 10 µg/mL (HEp-2 [26]): 22.2%; inhibition of growth at 5 µg/mL (NCI-H292 [27]): 35.8%; inhibition of growth at 10 µg/mL (NCI-H292 [28]): 41.4%; MIC (Enterococcus faecalis [16]): 32 µg/mL (≈ 125 µM); MIC (Staphylococcus [18]): 4 µg/mL (≈ 15.6 µM); MIC (Enterococcus faecalis [19]): 16 µg/mL (≈ 62.6 µM); MIC (Staphylococcus [20]): 4 µg/mL (≈ 15.6 µM); MIC (Candida albicans [22]): 64 µg/mL (≈ 250 µM); inhibition of growth at 5 µg/mL (HEp-2 [30]): 16.1%; inhibition of growth at 1.25 µg/mL (HEp-2 [31]): 0.92%; MIC (Staphylococcus aureus [23]): 2 µg/mL (≈ 7.82 µM); MIC (Staphylococcus aureus [24]): 4 µg/mL (≈ 15.6 µM); inhibition of growth at 1.25 µg/mL (NCI-H292 [32]): 10%
